Reference: ChEMBL document CHEMBL6153131, “Rational Design and Optimization of a Potent IDO1 Proteolysis Targeting Chimera (PROTAC)” (J Med Chem, 2025)
Active and inactive are the calls of the source. The rule behind the calls is not given here.

What was measured:
[1] = biological target: T1, Protein cereblon/Indoleamine 2,3-dioxygenase 1 (Homo sapiens, UniProt P14902+Q96SW2); experiment: PROTAC activity at CRBN/IDO1 in human SW1990 cells assessed as induction of IDO1 degradation at 100 nM pretreated with IFN-gamma for 24 hrs followed by compound addition and measured after 24 hrs by Western blotting analysis; assay type: cell-based
Target sequence in this assay (P14902 whole entry, looked up, the tested form may be a part): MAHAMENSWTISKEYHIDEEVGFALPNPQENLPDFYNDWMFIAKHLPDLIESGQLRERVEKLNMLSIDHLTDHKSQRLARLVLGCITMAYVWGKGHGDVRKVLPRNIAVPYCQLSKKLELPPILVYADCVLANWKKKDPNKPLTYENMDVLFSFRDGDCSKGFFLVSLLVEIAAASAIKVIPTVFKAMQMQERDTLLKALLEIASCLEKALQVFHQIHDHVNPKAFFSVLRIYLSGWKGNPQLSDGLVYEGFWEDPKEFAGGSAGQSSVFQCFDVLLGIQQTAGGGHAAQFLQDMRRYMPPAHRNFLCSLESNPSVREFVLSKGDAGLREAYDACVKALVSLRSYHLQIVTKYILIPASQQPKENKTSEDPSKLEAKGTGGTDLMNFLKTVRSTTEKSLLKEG
Target sequence in this assay (Q96SW2 whole entry, looked up, the tested form may be a part): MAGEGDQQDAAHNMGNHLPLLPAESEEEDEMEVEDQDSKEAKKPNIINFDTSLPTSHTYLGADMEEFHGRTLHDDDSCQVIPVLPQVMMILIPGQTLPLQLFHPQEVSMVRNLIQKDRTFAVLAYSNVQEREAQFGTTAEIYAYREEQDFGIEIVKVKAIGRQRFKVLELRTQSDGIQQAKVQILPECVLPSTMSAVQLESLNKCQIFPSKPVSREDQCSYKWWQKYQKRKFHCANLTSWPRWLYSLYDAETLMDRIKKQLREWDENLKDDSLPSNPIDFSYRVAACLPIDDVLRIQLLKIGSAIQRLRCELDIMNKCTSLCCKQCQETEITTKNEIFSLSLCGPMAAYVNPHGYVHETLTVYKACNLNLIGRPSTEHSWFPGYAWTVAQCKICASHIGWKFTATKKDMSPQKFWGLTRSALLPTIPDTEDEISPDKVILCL

[2] = biological target: T1, Protein cereblon/Indoleamine 2,3-dioxygenase 1; experiment: PROTAC activity at CRBN/IDO1 in human U87 cells overexpressing GFP-fused IDO1 assessed as induction of IDO1 degradation at 100 nM pretreated with IFN-gamma for 24 hrs followed by compound addition and measured after 24 hrs by Western blotting analysis; assay type: cell-based
Target sequence in this assay (P14902 whole entry, looked up, the tested form may be a part): as the sequence (P14902 whole entry, looked up, the tested form may be a part) above
Target sequence in this assay (Q96SW2 whole entry, looked up, the tested form may be a part): as the sequence (Q96SW2 whole entry, looked up, the tested form may be a part) above

[3] = biological target: T1, Protein cereblon/Indoleamine 2,3-dioxygenase 1; experiment: PROTAC activity at CRBN/IDO1 in human PDX-6 cells assessed as induction of IDO1 degradation at 100 nM pretreated with IFN-gamma for 24 hrs followed by compound addition and measured after 24 hrs by Western blotting analysis; assay type: cell-based
Target sequence in this assay (P14902 whole entry, looked up, the tested form may be a part): as the sequence (P14902 whole entry, looked up, the tested form may be a part) above
Target sequence in this assay (Q96SW2 whole entry, looked up, the tested form may be a part): as the sequence (Q96SW2 whole entry, looked up, the tested form may be a part) above

[4] = biological target: T1, Protein cereblon/Indoleamine 2,3-dioxygenase 1; experiment: PROTAC activity at CRBN/IDO1 in human U87 cells assessed as induction of IDO1 degradation by measuring remaining activity at 100 nM pretreated with IFN-gamma for 24 hrs followed by compound addition and measured after 24 hrs by Western blotting analysis (reference value: 100%); assay type: cell-based
Target sequence in this assay (P14902 whole entry, looked up, the tested form may be a part): as the sequence (P14902 whole entry, looked up, the tested form may be a part) above
Target sequence in this assay (Q96SW2 whole entry, looked up, the tested form may be a part): as the sequence (Q96SW2 whole entry, looked up, the tested form may be a part) above

[5] = biological target: T1, Protein cereblon/Indoleamine 2,3-dioxygenase 1; experiment: (§1) PROTAC activity at CRBN/N-terminal HiBiT-tagged IDO1 (unknown origin) transfected in human U87 cells assessed as induction of IDO1 degradation pretreated with IFN-gamma for 24 hrs followed by compound addition and measured after 24 hrs by Nano-Glo HiBiT assay; assay type: cell-based
Procedure, shortened: (§2)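 U87 cells carrying HiBiT knocked in by CRISPR/Cas9 at the IDO1 N-terminus, treated for 24 h. Degradation read as loss of luminescence. DC50 fitted from the lowest concentration up to maximal degradation, excluding hook-effect points; triplicate mean ± SD.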
Target sequence in this assay (P14902 whole entry, the tested form may be a part): as the sequence (P14902 whole entry, looked up, the tested form may be a part) above
Target sequence in this assay (Q96SW2 whole entry, the tested form may be a part): as the sequence (Q96SW2 whole entry, looked up, the tested form may be a part) above

[6] = biological target: T1, Protein cereblon/Indoleamine 2,3-dioxygenase 1; experiment: PROTAC activity at CRBN/IDO1 in human MDA-MB-231 cells assessed as induction of IDO1 degradation at 100 nM pretreated with IFN-gamma for 24 hrs followed by compound addition and measured after 24 hrs by Western blotting analysis; assay type: cell-based
Target sequence in this assay (P14902 whole entry, looked up, the tested form may be a part): as the sequence (P14902 whole entry, looked up, the tested form may be a part) above
Target sequence in this assay (Q96SW2 whole entry, looked up, the tested form may be a part): as the sequence (Q96SW2 whole entry, looked up, the tested form may be a part) above

[7] = biological target: T1, Protein cereblon/Indoleamine 2,3-dioxygenase 1; experiment: as §1, with “degradation by measuring maximum efficacy” for “degradation”, “assay relative to control” for “assay”; assay type: cell-based; procedure, shortened: as §2
Target sequence in this assay (P14902 whole entry, looked up, the tested form may be a part): as the sequence (P14902 whole entry, looked up, the tested form may be a part) above
Target sequence in this assay (Q96SW2 whole entry, looked up, the tested form may be a part): as the sequence (Q96SW2 whole entry, looked up, the tested form may be a part) above

[8] = biological target: T1, Protein cereblon/Indoleamine 2,3-dioxygenase 1; experiment: PROTAC activity at CRBN/IDO1 in human U87 cells assessed as induction of IDO1 degradation by measuring remaining activity at 25 nM pretreated with IFN-gamma for 24 hrs followed by compound addition and measured after 24 hrs by Western blotting analysis (reference value: 100%); assay type: cell-based
[9] = biological target: T1, Protein cereblon/Indoleamine 2,3-dioxygenase 1; experiment: PROTAC activity at CRBN/IDO1 in human PDX-38 cells assessed as induction of IDO1 degradation at 100 nM pretreated with IFN-gamma for 24 hrs followed by compound addition and measured after 24 hrs by Western blotting analysis; assay type: cell-based
[10] = biological target: T1, Protein cereblon/Indoleamine 2,3-dioxygenase 1; experiment: PROTAC activity at CRBN/IDO1 in human U87 cells assessed as induction of IDO1 degradation by measuring remaining activity at 50 nM pretreated with IFN-gamma for 24 hrs followed by compound addition and measured after 24 hrs by Western blotting analysis (reference value: 100%); assay type: cell-based
[11] = biological target: T1, Protein cereblon/Indoleamine 2,3-dioxygenase 1; experiment: PROTAC activity at CRBN/IDO1 in human SK-OV-3 cells assessed as induction of IDO1 degradation at 100 nM pretreated with IFN-gamma for 24 hrs followed by compound addition and measured after 24 hrs by Western blotting analysis; assay type: cell-based
[12] = biological target: T1, Protein cereblon/Indoleamine 2,3-dioxygenase 1; experiment: PROTAC activity at CRBN/IDO1 in human PC-3 cells assessed as induction of IDO1 degradation at 100 nM pretreated with IFN-gamma for 24 hrs followed by compound addition and measured after 24 hrs by Western blotting analysis; assay type: cell-based
[13] = biological target: T1, Protein cereblon/Indoleamine 2,3-dioxygenase 1; experiment: PROTAC activity at CRBN/IDO1 in human KNS-42 cells assessed as induction of IDO1 degradation at 100 nM pretreated with IFN-gamma for 24 hrs followed by compound addition and measured after 24 hrs by Western blotting analysis; assay type: cell-based
[14] = biological target: Protein cereblon (Homo sapiens, UniProt Q96SW2); experiment: Binding affinity to CRBN (unknown origin) assessed as dissociation constant by Biolayer Interferometry assay
Chain of Protein cereblon (Q96SW2 whole entry): as the sequence (Q96SW2 whole entry, looked up, the tested form may be a part) above

Compound | Activity [1] | Activity [2] | Activity [3] | Activity [4] [%] | DC50 [5] [nM] | Activity [6] | Emax [7] [%] | Activity [8] [%] | Activity [9] | Activity [10] [%] | Activity [11] | Activity [12] | Activity [13] | Kd [14] [nM]
C[C@@H](C(=O)Nc1cccc(OC2CCN(C(=O)CN3CCC(N4CCN(c5ccc6c(c5)C(=O)N(C5CCC(=O)N(C)C5=O)C6=O)CC4)CC3)CC2)c1)[C@H]1CC[C@@H](c2ccnc3ccc(F)cc32)CC1 (stereo partly specified) | inactive | inactive | inactive | 162 | > 10000 | inactive | < 10 | 99 | inactive | 125 | inactive | inactive | inactive | 
C[C@@H](C(=O)Nc1ccc(OC2CCN(C(=O)CCOCCOCCNc3cccc4c3C(=O)N(C3CCC(=O)NC3=O)C4=O)CC2)cc1)[C@H]1CC[C@@H](c2ccnc3ccc(F)cc32)CC1 (stereo partly specified) |  |  |  |  | 430 |  | 79 |  |  |  |  |  |  | 290
